In ChEMBL document CHEMBL4831519, “Discovery of the first-in-class dual PPARδ/γ partial agonist for the treatment of metabolic syndrome” (Eur J Med Chem, 2021):
Each block holds one compound with its values, some of them ahead of it. Activity calls are given as the source filed them. The calls are words filed in the database; no cut-off is given here.

Key:
[1] = target: T1, Peroxisome proliferator-activated receptor alpha (Homo sapiens, UniProt Q07869); assay: Agonist activity at human PPARalpha transfected in human HepG2 cells incubated for 18 hrs by Renilla/Firefly dual-luciferase reporter assay; format: cell-based
T1 sequence (Q07869 whole entry): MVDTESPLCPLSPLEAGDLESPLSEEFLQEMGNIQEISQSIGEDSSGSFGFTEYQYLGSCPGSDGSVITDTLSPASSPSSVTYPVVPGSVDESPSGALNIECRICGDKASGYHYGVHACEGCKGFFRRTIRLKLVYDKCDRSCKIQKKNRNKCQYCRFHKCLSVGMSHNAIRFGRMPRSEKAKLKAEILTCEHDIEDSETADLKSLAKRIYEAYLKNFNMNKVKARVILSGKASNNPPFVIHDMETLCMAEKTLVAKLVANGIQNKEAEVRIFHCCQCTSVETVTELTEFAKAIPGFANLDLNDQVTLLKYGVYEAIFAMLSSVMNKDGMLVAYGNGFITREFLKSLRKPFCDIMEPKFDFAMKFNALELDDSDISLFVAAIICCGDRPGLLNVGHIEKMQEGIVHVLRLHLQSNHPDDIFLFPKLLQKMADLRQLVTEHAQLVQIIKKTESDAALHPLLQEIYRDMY

[2] = Clearance in Sprague-Dawley rat at 3 mg/kg, po measured for 24 hrs by LC-MS/MS analysis; format: ADME, organism-based; conditions: in vivo
Procedure, shortened: (§1)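 Male SD rats (eight weeks old at purchase) dosed orally at 3 mg/kg. Plasma profile followed over 0–24 h to derive AUC0–24h, Cmax, CL and T1/2. Values are mean SD of four rats.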

[3] = Cmax in Sprague-Dawley rat at 3 mg/kg, po measured for 24 hrs by LC-MS/MS analysis; format: ADME, organism-based; set-up: route oral, dose 3 mg/kg, time 24 hrs; conditions: in vivo; procedure, shortened: as §1
[4] = AUC (0 to 24 hrs) in Sprague-Dawley rat at 3 mg/kg, po measured after 24 hrs by LC-MS/MS analysis; format: ADME, organism-based; set-up: route oral, time 24 hrs, dose 3 mg/kg; conditions: in vivo; procedure, shortened: as §1
[5] = Half-life in Sprague-Dawley rat at 3 mg/kg, po measured for 24 hrs by LC-MS/MS analysis; format: ADME, organism-based; conditions: in vivo; procedure, shortened: as §1
[6] = Toxicity in ob/ob mouse assessed as weight gain at 20 mg/kg, po administered once daily for 30 days and measured every 5 days; format: organism-based; conditions: in vivo, 720 h, time 30 day
Procedure, shortened: (§2)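 Food and water intake measured daily and body weight every 5 days. n = 6, mean SD; Student's t-test vs vehicle, with one-way ANOVA/Tukey.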

[7] = Toxicity in ob/ob mouse assessed as weight gain at 10 mg/kg, po administered once daily for 30 days and measured every 5 days; format: organism-based; conditions: in vivo, 720 h, time 30 day; procedure, shortened: as §2
[8] = Induction of hepatic steatosis in ob/ob mouse at 10 mg/kg, po administered once daily for 30 days by hematoxylin-eosin staining based histopathological analysis; format: organism-based; conditions: in vivo, 720 h, time 30 day
Procedure, shortened: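 Liver sections were stained with hematoxylin-eosin and viewed at 400× for steatosis and ballooning, with normal controls included.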

Mus musculus [9] = organism: Mus musculus; conditions: dose 10.0 mg/kg, time 30.0 day
Mus musculus [10] = organism: Mus musculus; conditions: dose 10.0 mg/kg, time 30.0 day; remark: listed apart in the source
Mus musculus [11] = organism: Mus musculus; conditions: dose 10.0 mg/kg, time 30.0 day; remark: listed apart in the source
Mus musculus [12] = organism: Mus musculus; conditions: dose 10.0 mg/kg, time 30.0 day; remark: listed apart in the source
Mus musculus [13] = organism: Mus musculus; conditions: dose 10.0 mg/kg, time 30.0 day; remark: listed apart in the source
Mus musculus [14] = organism: Mus musculus; conditions: dose 10.0 mg/kg, time 30.0 day; remark: listed apart in the source
[15] = target: T2, Peroxisome proliferator-activated receptor delta (Homo sapiens, UniProt Q03181); assay: Agonist activity at human PPARdelta transfected in human HEK293 cells incubated for 18 hrs by Renilla/Firefly dual-luciferase reporter assay; format: cell-based
T2 sequence (Q03181 whole entry): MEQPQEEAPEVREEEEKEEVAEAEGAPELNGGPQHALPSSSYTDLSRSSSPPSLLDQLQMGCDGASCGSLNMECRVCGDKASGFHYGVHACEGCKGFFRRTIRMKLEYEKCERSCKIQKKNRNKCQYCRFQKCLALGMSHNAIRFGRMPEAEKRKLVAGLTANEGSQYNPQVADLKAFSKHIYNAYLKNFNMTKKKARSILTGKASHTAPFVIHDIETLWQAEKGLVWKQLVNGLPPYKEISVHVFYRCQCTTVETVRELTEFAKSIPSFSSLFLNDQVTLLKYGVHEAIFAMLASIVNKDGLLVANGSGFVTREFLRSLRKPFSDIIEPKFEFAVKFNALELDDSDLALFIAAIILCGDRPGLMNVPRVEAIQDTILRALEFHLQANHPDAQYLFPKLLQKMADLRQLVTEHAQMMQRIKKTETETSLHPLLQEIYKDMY

[16] = target: T3, Peroxisome proliferator-activated receptor gamma (Homo sapiens, UniProt P37231); assay: Agonist activity at human PPARgamma transfected in human HEK293 cells incubated for 18 hrs by Renilla/Firefly dual-luciferase reporter assay; format: cell-based
T3 sequence (P37231 whole entry): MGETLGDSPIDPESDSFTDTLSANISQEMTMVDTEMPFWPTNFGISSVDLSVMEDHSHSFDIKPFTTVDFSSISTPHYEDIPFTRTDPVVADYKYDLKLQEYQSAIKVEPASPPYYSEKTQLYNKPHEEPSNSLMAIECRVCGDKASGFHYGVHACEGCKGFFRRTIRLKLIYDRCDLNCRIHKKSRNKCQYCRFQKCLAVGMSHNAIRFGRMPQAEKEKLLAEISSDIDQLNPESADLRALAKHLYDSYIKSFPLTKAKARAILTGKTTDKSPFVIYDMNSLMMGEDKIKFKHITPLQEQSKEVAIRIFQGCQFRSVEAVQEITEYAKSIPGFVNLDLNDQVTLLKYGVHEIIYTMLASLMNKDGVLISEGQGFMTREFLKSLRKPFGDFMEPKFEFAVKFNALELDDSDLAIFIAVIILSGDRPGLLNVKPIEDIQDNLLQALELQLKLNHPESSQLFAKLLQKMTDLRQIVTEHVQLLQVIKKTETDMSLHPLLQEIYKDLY

EC50 [1]: 4.64 µM
SMILES: CCOc1ccc2c(c1)O/C(=C\c1cc(C)c(OC(C)(C)C(=O)O)c(C)c1)C2=O

EC50 [1]: > 10 µM
SMILES: CCCOc1ccc2c(c1)O/C(=C\c1cc(C)c(OCC(=O)O)c(C)c1)C2=O

CL/F [2]: 0.351 mL/min/kg
Cmax [3]: 8670 ng/mL
AUC(0-t) at 24 h [4]: 51100 ng·h/mL
half-life [5]: 3.85 h
SMILES: Cc1cc(/C=C2\Oc3cc(OCC4CC4)ccc3C2=O)cc(C)c1OC(C)(C)C(=O)O
Activity [6]: Non-Toxic

EC50 [1]: > 10 µM
SMILES: Cc1cc(/C=C2\Oc3cc(OCC4CC4)ccc3C2=O)cc(C)c1OCC(=O)O

EC50 [1]: 3.68 µM
SMILES: COc1ccc2c(c1)O/C(=C\c1cc(C)c(OC(C)(C)C(=O)O)c(C)c1)C2=O

SMILES: CN(CCOc1ccc(CC2SC(=O)NC2=O)cc1)c1ccccn1 (stereo not given) [ROSIGLITAZONE]
Activity [7]: Toxic
Activity [8]: Toxic
inhibition (Mus musculus [9]): inactive
inhibition (Mus musculus [10]): inactive
inhibition (Mus musculus [11]): inactive
inhibition (Mus musculus [12]): inactive
inhibition (Mus musculus [13]): inactive
inhibition (Mus musculus [14]): inactive

EC50 [1]: > 10 µM
EC50 [15]: 3.22 µM
SMILES: COc1ccc2c(c1)O/C(=C\c1cc(C)c(OCC(=O)O)c(C)c1)C2=O

EC50 [1]: 7.72 µM
SMILES: Cc1cc(/C=C2\Oc3cc(OCCC(C)C)ccc3C2=O)cc(C)c1OC(C)(C)C(=O)O

EC50 [1]: > 10 µM
SMILES: CCOc1ccc2c(c1)O/C(=C\c1cc(C)c(OCC(=O)O)c(C)c1)C2=O

EC50 [1]: 6.91 µM
SMILES: CCCOc1ccc2c(c1)O/C(=C\c1cc(C)c(OC(C)(C)C(=O)O)c(C)c1)C2=O

EC50 [1]: 0.375 µM
EC50 [16]: 3.96 µM
SMILES: CSc1ccc(C(=O)/C=C/c2cc(C)c(OC(C)(C)C(=O)O)c(C)c2)cc1 [ELAFIBRANOR]

EC50 [1]: > 10 µM
SMILES: Cc1cc(/C=C2\Oc3cc(OCC(C)C)ccc3C2=O)cc(C)c1OCC(=O)O
